Experimental data taken from ChEMBL document CHEMBL5375970, “Discovery of Potent and Selective WDR5 Proteolysis Targeting Chimeras as Potential Therapeutics for Pancreatic Cancer” (J Med Chem, 2023).
Active and inactive are the calls of the source. No cut-off for these calls is given here.

Legend:
Type in all cases: cell-based
[1] = test system: von Hippel-Lindau disease tumor suppressor/WD repeat-containing protein 5 (Homo sapiens), P61964+P40337 [K32R]; assay: PROTAC activity at human VHL/human WDR5 K32R mutant expressed in HEK293T cells assessed as degradation of WDR5 protein at 0.25 to 5 uM incubated for 3 days by Western blotting analysis; conditions: dose 0.25-5 µM, time 3.0 day
Outline: (§1)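 HEK293T cells were lentivirally transduced with doxycycline-inducible (1 μg/mL) 3×FLAG WDR5 wild type, K32R or K296R and selected with puromycin for 4 days. The stable lines were treated with a concentration series for 72 h. Lysates were run on 4–12% SDS-PAGE and immunoblotted for WDR5 with a vinculin loading control, with at least two independent experiments.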

[2] = target: von Hippel-Lindau disease tumor suppressor/WD repeat-containing protein 5 (Homo sapiens, UniProt P61964+P40337); assay: PROTAC activity at human VHL/human WDR5 wild type expressed in HEK293T cells assessed as degradation of WDR5 protein incubated for 3 days by Western blotting analysis; conditions: time 3.0 day; outline: as §1
[3] = test system: von Hippel-Lindau disease tumor suppressor/WD repeat-containing protein 5 (Homo sapiens), P61964+P40337 [K296R]; assay: PROTAC activity at human VHL/human WDR5 K296R mutant expressed in HEK293T cells assessed as degradation of WDR5 protein at 0.25 to 5 uM incubated for 3 days by Western blotting analysis; conditions: dose 0.25-5 µM, time 3.0 day; outline: as §1
[4] = target: T1, Cereblon/Ikaros (Homo sapiens) (UniProt Q96SW2+Q13422); assay: PROTAC activity at CRBN/IKZF1 in human MV4-11 cells assessed as degradation of IKZF1 protein at 0.5 uM incubated for 18 hrs by Western blotting analysis
Outline: (§2)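 MV4;11 cells (RPMI 1640, 10% FBS) and MIA PaCa-2 cells (DMEM, 10% FBS) treated with DMSO or compound for 18 h. Whole-cell lysates immunoblotted for WDR5, IKZF1 (MV4;11 only) and LIMD1 (MV4;11 only), with tubulin as loading control and fluorescent secondary antibodies. Representative of at least two independent experiments.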

[5] = target: T2, Protein cereblon/LIM domain-containing protein 1 (Homo sapiens) (UniProt Q96SW2+Q9UGP4); assay: PROTAC activity at CRBN/LIMD1 in human MV4-11 cells assessed as degradation of IKZF1 protein at 0.5 uM incubated for 18 hrs by Western blotting analysis; outline: as §2
T2 sequence (Q96SW2 whole entry, looked up, the tested form may be a part): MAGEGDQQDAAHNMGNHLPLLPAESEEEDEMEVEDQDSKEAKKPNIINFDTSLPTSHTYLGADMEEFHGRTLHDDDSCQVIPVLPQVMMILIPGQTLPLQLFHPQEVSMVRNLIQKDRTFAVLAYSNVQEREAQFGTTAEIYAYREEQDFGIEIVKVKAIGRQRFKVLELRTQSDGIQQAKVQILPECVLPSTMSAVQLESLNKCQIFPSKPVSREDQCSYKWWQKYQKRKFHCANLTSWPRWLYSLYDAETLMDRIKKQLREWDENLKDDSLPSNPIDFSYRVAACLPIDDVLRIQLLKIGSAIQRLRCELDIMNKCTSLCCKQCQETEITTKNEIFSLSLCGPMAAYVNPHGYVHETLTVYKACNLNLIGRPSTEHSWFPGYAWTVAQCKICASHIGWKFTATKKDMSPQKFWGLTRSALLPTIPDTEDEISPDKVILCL
T2 sequence (Q9UGP4 whole entry, looked up, the tested form may be a part): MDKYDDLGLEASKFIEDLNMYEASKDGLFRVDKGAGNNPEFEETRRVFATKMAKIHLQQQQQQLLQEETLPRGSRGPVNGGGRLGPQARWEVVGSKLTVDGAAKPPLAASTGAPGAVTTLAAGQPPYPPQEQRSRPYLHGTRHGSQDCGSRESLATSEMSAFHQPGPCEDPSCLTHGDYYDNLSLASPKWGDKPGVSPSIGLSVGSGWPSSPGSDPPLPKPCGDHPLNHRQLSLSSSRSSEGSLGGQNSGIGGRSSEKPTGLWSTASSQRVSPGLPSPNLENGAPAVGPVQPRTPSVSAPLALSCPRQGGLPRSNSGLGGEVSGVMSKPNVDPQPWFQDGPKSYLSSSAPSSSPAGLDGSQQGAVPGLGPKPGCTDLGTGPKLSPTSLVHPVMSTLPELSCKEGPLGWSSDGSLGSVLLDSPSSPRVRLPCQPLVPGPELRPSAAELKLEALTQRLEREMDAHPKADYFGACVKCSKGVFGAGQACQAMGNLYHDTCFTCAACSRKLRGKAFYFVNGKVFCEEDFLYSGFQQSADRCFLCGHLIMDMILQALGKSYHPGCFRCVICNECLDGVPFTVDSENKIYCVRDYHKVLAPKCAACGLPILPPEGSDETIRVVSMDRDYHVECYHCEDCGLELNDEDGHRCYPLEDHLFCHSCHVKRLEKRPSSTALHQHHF

[6] = target: T1, Cereblon/Ikaros (Homo sapiens); assay: PROTAC activity at CRBN/IKZF1 in human MV4-11 cells assessed as degradation of IKZF1 protein at 2 uM incubated for 18 hrs by Western blotting analysis; outline: as §2
[7] = target: T2, Protein cereblon/LIM domain-containing protein 1 (Homo sapiens); assay: PROTAC activity at CRBN/LIMD1 in human MV4-11 cells assessed as degradation of IKZF1 protein at 2 uM incubated for 18 hrs by Western blotting analysis; outline: as §2
[8] = target: T3, Protein cereblon/WD repeat-containing protein 5 (Homo sapiens) (UniProt P61964+Q96SW2); assay: PROTAC activity at CRBN/WDR5 in human MV4-11 cells assessed as degradation of WDR5 protein at 0.5 uM incubated for 18 hrs by Western blotting analysis; outline: as §2
[9] = target: T3, Protein cereblon/WD repeat-containing protein 5 (Homo sapiens); assay: PROTAC activity at CRBN/WDR5 in human MV4-11 cells assessed as degradation of WDR5 protein at 2 uM incubated for 18 hrs by Western blotting analysis; outline: as §2
[10] = target: T3, Protein cereblon/WD repeat-containing protein 5 (Homo sapiens); assay: PROTAC activity at CRBN/WDR5 in human MIA PaCa-2 cells assessed as degradation of WDR5 protein at 0.01 to 5 uM incubated for 18 hrs by Western blotting analysis; conditions: dose 0.01-5 µM; outline: as §2
[11] = target: T1, Cereblon/Ikaros (Homo sapiens); assay: PROTAC activity at CRBN/IKZF1 in human MV4-11 cells assessed as degradation of IKZF1 protein at 0.01 to 5 uM incubated for 18 hrs by Western blotting analysis; conditions: dose 0.01-5 µM; outline: as §2
[12] = target: T3, Protein cereblon/WD repeat-containing protein 5 (Homo sapiens); assay: PROTAC activity at CRBN/WDR5 in human MV4-11 cells assessed as degradation of WDR5 protein at 0.01 to 5 uM incubated for 18 hrs by Western blotting analysis; conditions: dose 0.01-5 µM; outline: as §2

| Activity [4] | Activity [5] | Activity [6] | Activity [7] | Activity [8] | Activity [9] | Activity [10] | Activity [11] | Activity [12] | Compound | Activity [1] | Activity [2] | Activity [3] |
| --- | --- | --- | --- | --- | --- | --- | --- | --- | --- | --- | --- | --- |
|  |  |  |  |  |  |  |  |  | Cc1ncsc1-c1ccc([C@H](C)NC(=O)[C@@H]2C[C@@H](O)CN2C(=O)[C@@H](NC(=O)CNC(=O)c2ccc(F)c(-c3ccc(N4C[C@@H](C)N(C)[C@@H](C)C4)c(NC(=O)c4c[nH]c(=O)cc4C(F)(F)F)c3)c2)C(C)(C)C)cc1 | Active | Dose-Dependent Effect | inactive |
| inactive | inactive | inactive | inactive | Active | Active |  |  |  | CN1CCN(c2ccc(-c3cccc(CN4CCN(CCNC(=O)CCCCNC(=O)COc5cccc6c5C(=O)N(C5CCC(=O)NC5=O)C6=O)CC4)c3)cc2NC(=O)c2c[nH]c(=O)cc2C(F)(F)F)CC1 (stereo unspecified) |  |  |  |
| inactive | inactive | inactive | inactive | Active | Active | Active | inactive | Active | CN1CCN(c2ccc(-c3cccc(CN4CCN(CCNC(=O)CCCCCCCNC(=O)COc5cccc6c5C(=O)N(C5CCC(=O)NC5=O)C6=O)CC4)c3)cc2NC(=O)c2c[nH]c(=O)cc2C(F)(F)F)CC1 (stereo unspecified) |  |  |  |
|  |  |  |  |  |  | Active | inactive | Active | C[C@@H]1CN(c2ccc(-c3cc(C(=O)NCCCCCCCNC(=O)COc4cccc5c4C(=O)N(C4CCC(=O)NC4=O)C5=O)ccc3F)cc2NC(=O)c2c[nH]c(=O)cc2C(F)(F)F)C[C@H](C)N1C (stereo partly specified) |  |  |  |
